Out of some 330,000 compounds screened, about 780 (0.24%) were called active. The entries come from a sample that favours actives as a whole. Values without a mark were called inactive.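 The calls were made as follows: active = activation factor of at least 2 at 20 µM; inactive = the rest.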
System: intestinal alkaline phosphatase [Mus musculus]
Experiment: activators of mouse IAP, primary screen, biochemical, luminescence, uHTS (AID 2805)
Conditions: muIAP, CDP-Star luminescence, 30 min; at 10 µM; stronger effect = higher value; 1 = vehicle-only enzyme signal, 0 = enzyme-free wells
Method in brief: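 System: Mouse IAP enzyme | Also added: CDP-Star substrate | Dosing: Compounds dispensed in DMSO | Schedule: 30 min enzyme-substrate-compound incubation at room temperature | Technique: Chemiluminescence readout | Control set: DMSO-only wells and no-enzyme negative control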

| Structure (SMILES) | activation factor |
| --- | --- |
| Cc1c(Cl)cccc1NC(=O)NCCCN1CCCC1=O | 1.01 |
| CN(C)S(=O)(=O)c1cccc(NC(=O)Cc2ccsc2)c1 | 1.06 |
| Cc1cc(C)c(S(=O)(=O)c2ccccc2)c(OC(=O)c2c(F)cccc2Cl)n1 | 0.919 |
| COc1ccc(NC(=O)NC2CC3CCCC(C2)N3Cc2ccccc2)cc1 (stereo not given) | 3.11 (active) |
| O=C(Nc1ccc(C(=O)N2CCOCC2)cc1)Nc1cccc(C(F)(F)F)c1 | 1.56 |
| S=C(NNC(=S)NC1CC2CCC1C2)NC1CC2C=CC1C2 (stereo not given) | 0.928 |
| O=C(CSc1cccc[n+]1[O-])NCCCc1ccccc1 | 1.02 |
| COCCn1c(C)cc(C(=O)CN2c3cccc4cccc(c34)S2(=O)=O)c1C | 1.06 |
| COc1cccc(N(Cc2nnc3n2CCCCC3)C(=O)Nc2ccccc2F)c1 | 1.08 |
| Cc1ccc(NC(=O)Nc2ccccc2)c(Br)c1 | 1.26 |
| S=C(NCC1COc2ccccc2O1)Nc1ccc(Br)cc1 (stereo not given) | 3.2 (active) |
| CN(c1ccccc1)S(=O)(=O)c1cccc(NC(=O)Cc2c(F)cccc2Cl)c1 | 2.3 (active) |
| Cc1cccc(NC(=S)NCCN(C2CCCCC2)C2CCCC2)c1 | 2.13 (active) |
| Cc1ccc(NC(=O)Nc2cc(-c3ccccc3)nn2C)cc1Cl | 1.48 |
| C#CCOCCOCCOCCNc1nc(N2CCN(C(=O)CCCCCCCCCCNC(=O)Cn3cc(CCCCCN)nn3)CC2)nc(N2CCN(C(=O)CCCCCCCCCCNC(=O)[C@H](CO)n3cc(CCCSC)nn3)CC2)n1 | 2.45 (active) |
| CCN(CC)Cc1nc2sc(C)c(C)c2c(=O)[nH]1 | 0.952 |
| Cc1c(Cl)cccc1NC(=S)NCc1ccc2c(c1)OCO2 | 1.41 |
| COc1ccc(NC(=O)c2cc(-c3ccc(C)o3)nc3ccccc23)cc1 | 0.934 |
| CCOc1ccc(C(CC(=O)O)NC(=O)Cc2ccccc2)cc1OC (stereo not given) | 0.993 |
| CN(C)S(=O)(=O)c1cccc(NC(=S)N/N=C/C(=O)c2ccccc2)c1 | 0.778 |
| CCN(CC(=O)Nc1ccccc1C(=O)NC1CC1)Cc1cccs1 | 0.951 |
| O=C(C1=C[C@H](c2ccc(C(F)(F)F)cc2)C[C@H](OCc2ccc(CO)cc2)O1)N1CCN(Cc2ccccc2)CC1 | 1.05 |
| Cc1ccc(NC(=S)Nc2ccc(F)cc2)cc1 | 1.03 |
| CCCN(CC1COc2ccccc2O1)C(=S)Nc1ccc(C)cc1 (stereo not given) | 1.14 |
| C#CCOCCOCCOCCNc1nc(N2CCN(C(=O)CCCCCCCCCCNC(=O)[C@H]([C@@H](C)CC)n3cc(CCCCN=C(N)N)nn3)CC2)nc(N2CCN(C(=O)CCCCCCCCCCNC(=O)[C@H](CO)n3cc(CCCSC)nn3)CC2)n1 | 12.7 (active) |

| Structure (SMILES) | activation factor |
| --- | --- |
| CC(=O)c1cccc(NC(=O)N2CCCC2C(=O)NCCC(C)C)c1 (stereo not given) | 0.988 |
| Cc1cc(=O)[nH]c(Nc2cccc(Br)c2)n1 | 1.07 |
| CCCSc1ccc([C@H]2N[C@@](Cc3ccccc3)(C(=O)OC)[C@H]3C(=O)N(C)C(=O)[C@@H]23)cc1 | 1.04 |
| Cc1ccccc1N1CCN(CCCN2C(=O)C3CCCCN3C2=O)CC1 (stereo not given) | 1.05 |
| O=C(CSc1nnc(Cn2cnc3ccccc32)o1)c1ccccc1 | 0.997 |
| C=C(Br)Cn1c(CCCC)nc2ccccc21 | 0.968 |
| C#CCOCCOCCOCCNc1nc(N2CCN(C(=O)Cn3cc(CCCCN)nn3)CC2)nc(N2CCN(C(=O)[C@H](CCCCN)n3cc(CCC(=O)O)nn3)CC2)n1 | 0.948 |
| COc1ccc(Cl)cc1NC(=O)NCC1CCN(Cc2ccccc2F)CC1 | 1.56 |
| O=C(NCC1COc2ccccc2O1)C1(c2ccccc2)CCCC1 (stereo not given) | 1 |
| O=C(Nc1cccc(F)c1)NC1CCCc2ccccc21 (stereo not given) | 0.963 |
| O=C(Nc1ccc2c(c1)OCCO2)C(c1ccc(F)cc1)N1CCCCC1 (stereo not given) | 1.07 |
| COc1cccc(NC(=O)C2CCCN2C(=O)OCc2ccccc2)c1 (stereo not given) | 0.929 |
| C/C(=N\Nc1nc2ccccc2[nH]1)c1cccs1 | 1.07 |
| Cc1noc(C)c1S(=O)(=O)N(CC(=O)NCc1ccc(Cl)cc1)c1ccc2c(c1)OCO2 | 1.12 |
| COc1ccc(NC(=O)Nc2ccc3c(c2)C(=O)N([C@H](C)CO)C[C@H](C)[C@@H](CN(C)C(=O)Nc2ccc4c(c2)OCO4)O3)cc1 | 2.74 (active) |
| COc1cccc(NC(=O)C2c3cc(OC)c(OC)cc3C(=O)N(C)C2c2cccnc2)c1 (stereo not given) | 0.967 |
| N#CCCCn1c(O)c(N=NC(=O)C(O)c2ccccc2)c2ccccc21 (stereo not given) | 0.987 |
| COc1ccc(C)cc1NC(=O)NCCCCc1ccccc1 | 1.36 |
| O=C(Nc1cccc(F)c1)NC1CCCCCCC1 | 2.46 (active) |
| CSCC(=O)N1CCCC(C(=O)c2cc(F)ccc2F)C1 (stereo not given) | 0.984 |
| O=C(Nc1ccccc1)Nc1nnc(COc2ccccc2F)s1 | 0.892 |
| COc1ccc(-c2nn(-c3ccccc3)cc2C(=O)Nc2nccs2)cc1OC | 1 |
| O=C(NCCOc1ccccc1F)Nc1ccc(Br)cc1 | 2.2 (active) |
| S=C(Nc1ccc(Br)cc1)NC1CCN(Cc2ccccc2)CC1 | 1.46 |
| O=C1C2CCCN2C(=O)N1CCCCN1CCN(c2cccc(C(F)(F)F)c2)CC1 (stereo not given) | 0.942 |

— PubChem BioAssay AID2805 (Sanford-Burnham Center for Chemical Genomics, 2010)
